Laboratory results from ChEMBL document CHEMBL3797027, “Potent anti-proliferative actions of a non-diuretic glucosamine derivative of ethacrynic acid” (Bioorg Med Chem Lett, 2016).
Activity calls are given as the source filed them.

What was measured:
HCT-116 [1] = assay: Induction of ROS generation in human HCT116 cells at 20 and 40 uM incubated for 3 hrs after pre-incubation with 3 mM NAC for 1 hr by DCFDA staining based flow cytometry; type: functional, cell-based
Method in brief: (§1)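 Cells were exposed for 3 h to compound, or to 25 µM H2O2 as positive control. Where indicated, 3 mM N-acetylcysteine was given 1 h before treatment. Pellets were stained with DCF-DA for 30 min, and intracellular ROS was read as fluorescence shift by flow cytometry against untreated controls.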

[2] = Cytotoxic activity against human HT1080 cells assessed as inhibition of cell proliferation incubated for 72 hrs by MTT assay; type: functional, cell-based; details: HT-1080, 72 h
Method in brief: (§2)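 MTT cell survival assay. IC50 is the concentration that inhibits tumour cell proliferation by 50%, read from cell survival curves. Values are given as mean ± SD of three independent experiments.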

MDA-MB-231 [3] = assay: Increase in PUMA protein expression in p53 mutant expressing human MDA-MB-231 cells at 10 to 40 uM by Western blot method; type: functional, cell-based
Method in brief: (§3)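 H1299 (p53-null), HCT116 (p53 wild type) and MDA-MB-231 (p53 mutant) cells were treated, then lysates were immunoblotted for p53, p21, PUMA and PARP. β-Actin served as loading control.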

MDA-MB-231 [4] = assay: Increase in cleaved PARP protein expression in p53 mutant expressing human MDA-MB-231 cells at 10 to 40 uM by Western blot method; type: functional, cell-based; method in brief: as §3
NCI-H1299 [5] = assay: Induction of ROS generation in human H1299 cells at 20 and 40 uM incubated for 3 hrs by DCFDA staining based flow cytometry; type: functional, cell-based; method in brief: as §1
NCI-H1299 [6] = assay: Increase in cleaved PARP protein expression in p53 deficient human H1299 cells at 10 to 40 uM by Western blot method; type: functional, cell-based; method in brief: as §3
MDA-MB-231 [7] = assay: Increase in p21'cip1 protein expression in p53 mutant expressing human MDA-MB-231 cells at 10 to 40 uM by Western blot method; type: functional, cell-based; method in brief: as §3
Mus musculus [8] = assay: Toxicity in mouse assessed as induction of paralysis at 120 mg/kg/week for 2 weeks; type: organism-based; details: in vivo, 336 h
MDA-MB-231 [9] = assay: Induction of ROS generation in human MDA-MB-231 cells at 20 and 40 uM incubated for 3 hrs after pre-incubation with 3 mM NAC for 1 hr by DCFDA staining based fluorescence microscopy; type: functional, cell-based
Method in brief: (§4)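 After 3 h exposure at different concentrations, DCFH-DA fluorescence was imaged by fluorescence microscopy. H2O2 (25 µM) served as positive control. In some wells, cells were pretreated with 3 mM N-acetylcysteine before compound addition.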

HCT-116 [10] = assay: Increase in p21'cip1 protein expression in wild type p53 expressing human HCT116 cells at 10 to 40 uM by Western blot method; type: functional, cell-based; method in brief: as §3
MDA-MB-231 [11] = assay: Reduction in cellular total thiol levels in human MDA-MB-231 cells at 40 uM incubated for 3 hrs by Ellman's reagent based assay; type: functional
Method in brief: (§5)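 Cells exposed to 0–40 µM compound for 3 h, then trypsinized. Total thiols in cell extracts were quantified with Ellman's reagent.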

NCI-H1299 [12] = assay: Increase in p21'cip1 protein expression in p53 deficient human H1299 cells at 10 to 40 uM by Western blot method; type: functional, cell-based; method in brief: as §3
[13] = Potency index, ratio of IC50 for ethacrynic acid to IC50 for test compound for cytotoxic activity against human SKBR3 cells assessed as inhibition of cell proliferation incubated for 72 hrs by MTT assay; type: functional, SK-BR-3
Mus musculus [14] = assay: Toxic diuretic effect in 12 hrs fasted CD1 mouse assessed as increase in urine output at 10 mg/kg, ip measured 6 to 24 hrs post dose relative to untreated control; type: toxicity, organism-based; details: in vivo
Method in brief: (§6)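 Female CD-1 mice fasted 12 h, then given compound IP at 10 mg/kg in PEG/EtOH/H2O (54:14:32). Vehicle control group included. Mice were housed singly in metabolic cages with free access to water. Voided urine was collected in graduated tubes under the cages over 0–6 h and 6–24 h after injection.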

[15] = molecular target: Glutathione S-transferase P (Homo sapiens) (UniProt P09211); assay: Inhibition of GSTP1 in human H1299 cells assessed as reduction in GST-pi activity pre-incubated for 3 hrs followed by chlorodinitrobenzene and reduced glutathione addition by photometric assay
[16] = Cytotoxic activity against human H1299 cells assessed as inhibition of cell proliferation incubated for 72 hrs by MTT assay; type: functional, cell-based; details: NCI-H1299, 72 h; method in brief: as §2
NCI-H1299 [17] = assay: Induction of ROS generation in human H1299 cells at 20 and 40 uM incubated for 3 hrs after pre-incubation with 3 mM NAC for 1 hr by DCFDA staining based fluorescence microscopy; type: functional, cell-based; method in brief: as §4
HCT-116 [18] = assay: Reduction in cellular total thiol levels in human HCT116 cells incubated for 3 hrs by Ellman's reagent based assay; type: functional, cell-based; method in brief: as §5
MDA-MB-231 [19] = assay: Increase in p21 (waf1/cip1) protein expression in p53 mutant expressing human MDA-MB-231 cells at 10 to 40 uM by Western blot method; type: functional, cell-based; method in brief: as §3
NCI-H1299 [20] = assay: Reduction in cellular total thiol levels in human H1299 cells incubated for 3 hrs by Ellman's reagent based assay; type: functional, cell-based; method in brief: as §5
HCT-116 [21] = assay: Induction of ROS generation in human HCT116 cells at 20 and 40 uM incubated for 3 hrs by DCFDA staining based flow cytometry; type: functional, cell-based; method in brief: as §1
HCT-116 [22] = assay: Increase in p53 protein expression in wild type p53 expressing human HCT116 cells at 10 to 40 uM by Western blot method; type: functional, cell-based; method in brief: as §3
HCT-116 [23] = assay: Induction of cell cycle arrest in wild type p53 expressing human HCT116 cells assessed as accumulation at G2/M phase incubated for 24 hrs by propidium iodide staining based flow cytometry; type: functional
Mus musculus [24] = assay: Toxic diuretic effect in 12 hrs fasted CD1 mouse assessed as increase in urine output at 10 mg/kg, ip measured 0 to 6 hrs post dose relative to untreated control; type: toxicity, organism-based; details: in vivo; method in brief: as §6
MDA-MB-231 [25] = assay: Induction of ROS generation in human MDA-MB-231 cells at 20 and 40 uM incubated for 3 hrs by DCFDA staining based flow cytometry; type: functional, cell-based; method in brief: as §1
[26] = Potency index, ratio of IC50 for ethacrynic acid to IC50 for test compound for cytotoxic activity against human SF188 cells assessed as inhibition of cell proliferation incubated for 72 hrs by MTT assay; type: functional, SF-188
[27] = Cytotoxic activity against human SKBR3 cells assessed as inhibition of cell proliferation incubated for 72 hrs by MTT assay; type: functional, cell-based; details: SK-BR-3, 72 h; method in brief: as §2
HT-29 = assay: Cytotoxic activity against human HT-29 cells assessed as inhibition of cell proliferation incubated for 72 hrs by MTT assay; type: functional, cell-based; details: HT-29, 72 h; method in brief: as §2
MDA-MB-231 [28] = assay: Induction of ROS generation in human MDA-MB-231 cells at 20 and 40 uM incubated for 3 hrs after pre-incubation with 3 mM NAC for 1 hr by DCFDA staining based flow cytometry; type: functional, cell-based; method in brief: as §1
Mus musculus [29] = assay: Toxicity in mouse assessed as induction of lethargy at 120 mg/kg/week for 2 weeks; type: organism-based; details: in vivo, 336 h
NCI-H1299 [30] = assay: Increase in p21 (waf1/cip1) protein expression in p53 deficient human H1299 cells at 10 to 40 uM by Western blot method; type: functional, cell-based; method in brief: as §3

Sequence of Glutathione S-transferase P (Homo sapiens) (P09211 2-210 limits assumed): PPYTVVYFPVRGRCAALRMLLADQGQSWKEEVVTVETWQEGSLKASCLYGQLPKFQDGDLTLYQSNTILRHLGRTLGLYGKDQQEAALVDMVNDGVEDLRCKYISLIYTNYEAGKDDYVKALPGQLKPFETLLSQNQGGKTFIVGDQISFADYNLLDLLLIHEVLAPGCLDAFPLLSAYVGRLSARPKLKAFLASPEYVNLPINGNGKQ

C=C(CC)C(=O)c1ccc(OCC(=O)N[C@@H]2[C@@H](O)[C@H](O)[C@@H](CO)O[C@H]2O)c(Cl)c1Cl
58%: Imax (MDA-MB-231 [11])
16.1 µM: IC50 [27]
21.7 µM: IC50 (HT-29)
Non-toxic: Activity (Mus musculus [8]) | Activity (Mus musculus [14]) | Activity (Mus musculus [24]) | Activity (Mus musculus [29])
16.3 µM: IC50 [2]
inactive: Activity (HCT-116 [1]) | Activity (MDA-MB-231 [9]) | Activity (NCI-H1299 [17]) | Activity (MDA-MB-231 [28])
11.5 µM: IC50 [16]
3: Ratio IC50 [13] | Ratio IC50 [26]
active: Activity (MDA-MB-231 [3]) | Activity (MDA-MB-231 [4]) | Activity (NCI-H1299 [5]) | Activity (NCI-H1299 [6]) | Activity (MDA-MB-231 [7]) | Activity (HCT-116 [10]) | Activity (NCI-H1299 [12]) | Activity [15] Dose-dependent effect | Activity (HCT-116 [18]) Dose-dependent effect | Activity (MDA-MB-231 [19]) | Activity (NCI-H1299 [20]) Dose-dependent effect | Activity (HCT-116 [21]) | Activity (HCT-116 [22]) | Activity (HCT-116 [23]) Dose-dependent effect | Activity (MDA-MB-231 [25]) | Activity (NCI-H1299 [30])
